In paper PMC7610535 (Nature chemical biology, 2020):

How the values were obtained:
AURORA-A [1] = molecular target: T1, AURORA-A (Homo sapiens, UniProt O14965); assay: HiBiT assay: AURORA-A levels based on luciferase measurements in MV4-11 cells; format: cell-based
T1 sequence (O14965 1-403): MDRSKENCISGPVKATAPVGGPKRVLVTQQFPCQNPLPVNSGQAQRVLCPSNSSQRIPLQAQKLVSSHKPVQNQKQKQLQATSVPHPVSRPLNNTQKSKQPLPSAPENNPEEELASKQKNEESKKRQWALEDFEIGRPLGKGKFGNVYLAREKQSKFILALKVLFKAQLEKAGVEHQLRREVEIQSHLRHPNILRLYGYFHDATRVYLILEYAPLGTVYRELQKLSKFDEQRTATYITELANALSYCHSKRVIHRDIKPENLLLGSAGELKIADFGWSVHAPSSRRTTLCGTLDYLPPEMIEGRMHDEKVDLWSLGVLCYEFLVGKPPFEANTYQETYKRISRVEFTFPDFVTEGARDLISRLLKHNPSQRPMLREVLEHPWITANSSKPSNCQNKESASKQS
Outline: (§1)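 HiBiT-tagged wild-type or mutant AURORA-A was expressed stably in MV4-11 cells (infected twice, 24 h apart, selected 72 h after infection). Cells were exposed to serial dilutions of the test compound for 6 h and lysed with lytic detection reagent containing the LgBiT fragment. Luminescence was then read. DC50 and DCmax were derived from the concentration–response data.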

AURORA-A [2] = molecular target: T1, AURORA-A; assay: Immunoblot of AURORA-A in U2OS, HLE and IMR5 cells; format: cell-based; conditions: HLE and IMR5 cell lines
Outline: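 U2OS and HLE cells were exposed to a range of concentrations for 6 h. IMR5 cells were exposed for 6 h, or at 1 µM alongside siRNA knockdown of AURORA-A/B. Lysis was in RIPA buffer for 20 min at 4 °C, and protein was quantified by BCA. Samples were separated by Bis-Tris PAGE, blotted onto PVDF, blocked in 5% milk/TBS-T and probed overnight at 4 °C.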

MV4-11 cells [3] = assay: Quantitative SILAC mass spectrometry: relative protein abundance in MV4-11 cells; format: cell-based, human; conditions: 0.1 µM
[4] = molecular target: AURORA-A-CEREBLON complex (Homo sapiens, UniProt O14965+Q96SW2); assay: HA immunoprecipitation of AURORA-A, co-precipitated CEREBLON; format: binding; conditions: MV4-11 cell extracts, 0.5 µM degrader
AURORA-A-CEREBLON complex, sequence (Q96SW2 whole entry, one chain of several): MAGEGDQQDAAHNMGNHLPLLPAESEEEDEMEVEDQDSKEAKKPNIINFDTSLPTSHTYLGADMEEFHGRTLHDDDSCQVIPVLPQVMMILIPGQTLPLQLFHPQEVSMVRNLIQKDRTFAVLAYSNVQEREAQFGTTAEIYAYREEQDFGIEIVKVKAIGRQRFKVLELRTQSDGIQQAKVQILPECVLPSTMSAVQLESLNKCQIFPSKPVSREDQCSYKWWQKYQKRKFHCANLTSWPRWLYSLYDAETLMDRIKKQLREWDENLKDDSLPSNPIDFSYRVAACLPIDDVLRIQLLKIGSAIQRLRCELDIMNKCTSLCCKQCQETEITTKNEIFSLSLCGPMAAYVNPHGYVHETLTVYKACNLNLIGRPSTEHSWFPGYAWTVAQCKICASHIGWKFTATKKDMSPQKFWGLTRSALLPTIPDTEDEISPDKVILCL
AURORA-A-CEREBLON complex, sequence (Q16531 whole entry partner, one chain of several): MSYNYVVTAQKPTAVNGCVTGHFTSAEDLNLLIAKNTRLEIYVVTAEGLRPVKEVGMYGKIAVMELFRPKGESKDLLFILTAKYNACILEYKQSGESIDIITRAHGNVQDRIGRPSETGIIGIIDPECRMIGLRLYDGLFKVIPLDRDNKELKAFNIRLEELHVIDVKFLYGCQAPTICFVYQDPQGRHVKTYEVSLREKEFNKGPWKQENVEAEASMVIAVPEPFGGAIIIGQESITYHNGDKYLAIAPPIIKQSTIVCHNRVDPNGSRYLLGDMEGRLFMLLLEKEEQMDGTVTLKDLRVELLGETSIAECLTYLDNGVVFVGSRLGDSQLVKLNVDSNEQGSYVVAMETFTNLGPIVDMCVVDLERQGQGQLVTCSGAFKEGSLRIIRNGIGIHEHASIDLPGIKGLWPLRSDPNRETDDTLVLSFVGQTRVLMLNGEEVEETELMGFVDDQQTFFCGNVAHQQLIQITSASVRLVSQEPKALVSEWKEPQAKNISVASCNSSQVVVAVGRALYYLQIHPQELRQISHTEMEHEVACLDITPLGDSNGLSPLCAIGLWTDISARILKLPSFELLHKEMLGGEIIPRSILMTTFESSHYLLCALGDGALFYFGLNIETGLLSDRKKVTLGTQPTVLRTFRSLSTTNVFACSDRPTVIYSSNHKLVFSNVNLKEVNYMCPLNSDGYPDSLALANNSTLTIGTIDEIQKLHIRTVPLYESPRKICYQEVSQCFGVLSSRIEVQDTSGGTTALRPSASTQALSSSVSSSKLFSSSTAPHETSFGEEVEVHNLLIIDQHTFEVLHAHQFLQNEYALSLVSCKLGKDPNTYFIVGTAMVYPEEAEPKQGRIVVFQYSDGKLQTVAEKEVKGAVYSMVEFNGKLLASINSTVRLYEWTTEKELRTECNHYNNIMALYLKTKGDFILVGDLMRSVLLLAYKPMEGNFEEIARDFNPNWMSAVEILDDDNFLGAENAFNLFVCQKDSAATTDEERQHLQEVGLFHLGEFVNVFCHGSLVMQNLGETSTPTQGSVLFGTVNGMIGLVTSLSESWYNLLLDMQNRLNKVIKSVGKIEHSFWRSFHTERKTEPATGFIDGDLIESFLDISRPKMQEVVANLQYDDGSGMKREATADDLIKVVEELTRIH

MV4-11 cells [5] = assay: BrdU/PI flow cytometry, cell cycle distribution of MV4-11 cells; format: cell-based, human; conditions: 0.5 µM, 12 hours
Outline: (§2)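 Cells were pulsed with 10 µM BrdU for 1 h, washed in ice-cold PBS and fixed overnight in 80% ethanol at −20 °C. After a 1% BSA/PBS-T wash, they were stained 30 min at 37 °C with RNase A (24 µg/ml) and propidium iodide (54 µM), then analysed by flow cytometry. For IMR5, the EtOH-treated cells of the doxycycline-inducible line served as the non-overexpressing cells.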

IMR5 cells = assay: BrdU/PI flow cytometry, cell cycle distribution of IMR5 cells; format: cell-based, human; conditions: IMR5 cells without ectopic AURORA-A, 1 µM, 18 hours
Outline: as §2

AURORA-A^Imut = molecular target: T2, AURORA-A^Imut (Homo sapiens, UniProt O14965, A267W/E239R/F157E/I158E/I57V/K153E/K156E/K224E/P191W/R137E/R189E/R375E/S266W); assay: Depletion of AURORA-A interface mutant in MV4-11 cells; format: cell-based; conditions: 12 mutated amino acids in the presumed interface with CEREBLON
T2 sequence (O14965 1-403 I57V/R137E/K153E/K156E/F157E/I158E/R189E/P191W/K224E/E239R/S266W/A267W/R375E): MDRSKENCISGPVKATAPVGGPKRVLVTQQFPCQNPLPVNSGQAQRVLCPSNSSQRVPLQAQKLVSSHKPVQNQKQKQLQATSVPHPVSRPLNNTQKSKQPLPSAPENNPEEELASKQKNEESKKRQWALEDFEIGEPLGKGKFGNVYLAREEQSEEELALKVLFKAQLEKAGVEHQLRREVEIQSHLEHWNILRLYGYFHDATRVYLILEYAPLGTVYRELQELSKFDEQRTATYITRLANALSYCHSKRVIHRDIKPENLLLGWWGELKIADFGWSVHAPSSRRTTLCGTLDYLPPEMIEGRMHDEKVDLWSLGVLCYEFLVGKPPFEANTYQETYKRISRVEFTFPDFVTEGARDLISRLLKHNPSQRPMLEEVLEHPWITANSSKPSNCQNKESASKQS
Outline: as §1

AURKA = molecular target: T3, AURKA (Homo sapiens, UniProt O14965); assay: Kinobead selectivity profiling: AURKA; format: binding
T3 sequence (O14965 1-403): T1 sequence (O14965 1-403)

ACAD10 = molecular target: T4, ACAD10 (Homo sapiens, UniProt Q6JQN1); assay: Kinobead selectivity profiling: ACAD10; format: binding
T4 sequence (Q6JQN1 1-1059): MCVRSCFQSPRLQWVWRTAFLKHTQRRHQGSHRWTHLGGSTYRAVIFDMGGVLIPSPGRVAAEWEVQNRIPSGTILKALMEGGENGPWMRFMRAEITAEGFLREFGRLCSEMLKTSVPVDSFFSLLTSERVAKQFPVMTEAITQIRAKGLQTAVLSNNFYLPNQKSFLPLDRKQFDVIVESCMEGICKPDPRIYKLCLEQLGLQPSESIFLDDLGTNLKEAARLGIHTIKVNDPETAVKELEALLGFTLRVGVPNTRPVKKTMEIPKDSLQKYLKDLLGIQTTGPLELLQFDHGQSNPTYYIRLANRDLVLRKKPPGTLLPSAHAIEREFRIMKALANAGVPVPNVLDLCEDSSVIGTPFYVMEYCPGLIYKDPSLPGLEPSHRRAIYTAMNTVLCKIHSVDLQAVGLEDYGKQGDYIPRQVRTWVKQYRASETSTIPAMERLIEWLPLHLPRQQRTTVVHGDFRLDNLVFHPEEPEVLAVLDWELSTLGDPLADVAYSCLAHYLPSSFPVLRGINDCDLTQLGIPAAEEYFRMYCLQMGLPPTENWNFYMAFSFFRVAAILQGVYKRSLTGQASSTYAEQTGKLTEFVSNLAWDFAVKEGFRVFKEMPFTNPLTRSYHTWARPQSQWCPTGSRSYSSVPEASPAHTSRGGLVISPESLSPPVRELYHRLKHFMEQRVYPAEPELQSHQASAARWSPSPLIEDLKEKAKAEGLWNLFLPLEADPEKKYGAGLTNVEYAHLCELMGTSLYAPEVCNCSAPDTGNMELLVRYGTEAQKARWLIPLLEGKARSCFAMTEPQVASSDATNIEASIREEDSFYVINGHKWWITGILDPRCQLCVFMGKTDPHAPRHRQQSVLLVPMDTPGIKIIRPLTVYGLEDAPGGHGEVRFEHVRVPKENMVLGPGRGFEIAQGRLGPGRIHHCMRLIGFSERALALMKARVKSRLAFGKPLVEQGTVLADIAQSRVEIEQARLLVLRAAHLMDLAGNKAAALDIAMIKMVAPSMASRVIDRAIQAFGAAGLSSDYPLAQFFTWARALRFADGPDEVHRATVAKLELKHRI

Compound: COc1cc(Nc2ncc3c(n2)-c2ccc(Cl)cc2C(c2c(F)cccc2OC)=NC3)ccc1C(=O)NCCOCCOCCNC(=O)COc1cccc2c1C(=O)N(C1CCC(=O)NC1=O)C2=O (centres unmarked) [JB170]
- concentration of maximal depletion of AURORA-A (DCmax) (AURORA-A [1]; HiBiT-AURORA-A, 6 hours): 300 nM
- concentrations ineffective in depleting AURORA-A (Hook effect) (AURORA-A [1]; immunoblot and luminescence assays): ≥ 10 µM
- AURORA-A depletion (in words) (AURORA-A [2]): rapid AURORA-A depletion in all cases
- destabilization of CEREBLON neosubstrates (GSPT1, CSNK1A1, ZFP91, IZKF1/3) (MV4-11 cells [3]; 6 hours): none was destabilized
- depletion of other proteins (p<0.05, log2FC<-1) (MV4-11 cells [3]; 6 hours, 4,259 proteins, including AURORA-B): no additional protein was depleted
- CEREBLON co-precipitation with HA-tagged AURORA-A [4]: efficient CEREBLON co-precipitation
- cell cycle distribution (MV4-11 cells [5]): delayed or arrested S-phase progression
- cell cycle distribution (IMR5 cells): induced an accumulation of BrdU-negative cells in S-phase, but did not induce G2/M arrest
- JB170-mediated depletion of AURORA-A^Imut (AURORA-A^Imut): not depleted
- Kd (AURKA): 99 nM
- Kd (ACAD10): 253 nM
